Screens as filed in PubChem BioAssay.
AP ELISA ortho – alternative pathway complement inhibition, orthogonal assay; Human serum alternative complement pathway, LPS-coated ELISA, C3 deposition; tested in compound mixtures; inhibition, % at 5 µM; 62,000 tested, 0.08% active; AID 1235;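 active means inhibition above 30% in each of the two pooled mixtures holding the compound, so the lower value exceeds 30%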
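Medium: diluted human serum in Mg2+-EGTA GVB++. Assay system: human serum complement alternative pathway, C3 deposition onto LPS. Also added: Plate-bound LPS. Technique: Anti-C3 ELISA, OD 450 nm. Measure: percent inhibition. Incubation: 1 h at 37 °C. Dosing: 5 µM each compound, pools of ten, 50 µM per pool.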
D1 allo mod – allosterically modulates the human D1 dopamine receptor | P21728 | HEK293 D1, CRE-luciferase, dopamine EC30 potentiation; actives deviate in either direction | B-score at 10 µM | 58,000 tested, 5.9% active | AID 641;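 active means luminescence count or its row- and column-corrected plate score outside the 99.7% band of the plate's sample wells, on either side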
Ec RNAP inh – blocks E. coli RNA polymerase transcription. P0A8V2. fluorescence transcription assay. inhibition, %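 (tested at 10 µM)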. 62,000 tested, 0.2% active. AID 559; in the data active means inhibition above about 20%
hDAT+cocaine – human DAT dopamine uptake with cocaine, either direction | Q01959 | LLC-PK1 hDAT cells, [14C]-dopamine uptake with cocaine IC80; actives deviate in either direction | B-score at 10 µM | 110,000 tested, 1.3% active;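 active means Z score or B-score, a plate-position-corrected score, falls beyond the plate's 99.7% confidence bounds, in either direction; inactive means both scores lie inside the 99.7% bounds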
HEK293 NFkB inh – lowers PMA/ionomycin-induced NF-kB signal in HEK293 cells; inhibition, % at 3 µM; HEK-293 NF-kB luciferase reporter, luminescence; 62,000 tested, 0.21% active;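 active means inhibition above the mean of all tested compounds plus 3 SD, cut at about 40% in these data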
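Signal: luciferase luminescence; Material: HEK-293 cells with stable firefly luciferase reporter driven by four HIV NF-kB elements; Probe or stimulus: PMA with ionomycin; Replication: tested once; Times: 1 h compound pretreatment, then 16 h stimulation at 37 °C, 5% CO2; Benchmarks: DMSO and 10 µM reference inhibitor; Evaluation: per-plate % inhibition versus controls.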
Hits are given with their value; – = inactive; · = not tested or not shown; ! = not confirmed by another sample. Only a selection was taken, and hits are over-represented in it overall.

SMILES | AP ELISA ortho | D1 allo mod | Ec RNAP inh | hDAT+cocaine | HEK293 NFkB inh
C=CCN1C(=O)C(Cc2ccc(OC)cc2)S/C1=N\N=C\c1cccs1 (stereo unspecified) | · | · | · | 2.96 | ·
COC(=O)C1N[C@@H]([C@@H](NC(=O)COc2ccccc2)C(=O)NCc2ccsc2)SC1(C)C (stereo partly specified) | · | · | · | – | ·
CC1(C)Cc2c(sc3c2c(=N)n(Cc2ccco2)c(=O)n3CC(=O)Nc2ccc(Cl)cc2)CO1 | – | · | – | 2.04 | –
COC(=O)C1=C(C(=O)OC)[C@@H]2N(C)c3ccccc3[C@@]23C[C@@H](CO)N(C(=O)C2CCC2)C3=N1 | · | · | · | – | ·
COc1ccc(NC(=O)CSC2=C(C#N)C(c3ccco3)C3=C(CCCC3=O)N2)c(OC)c1 (stereo unspecified) | – | – | – | -2.66 | ·
Cc1ccc(-c2ccc(CCC(=O)O)n2Cc2ccco2)cc1 | – | – | – | – | –
CCCN(CCC)CCCNC(=O)c1cc2c(=O)n(C)c3ccccc3c2n1C | – | – | 50.2 | – | –
O=C1C=C(c2ccc(F)nc2)CCC1 | · | · | · | – | ·
CCCNC(=O)N1C2=NC(C(=O)OC)=C(C(=O)OC)[C@@H]3N(Cc4ccccc4)c4ccccc4[C@]23C[C@H]1CO | · | · | · | – | ·
CC(=O)Nc1ccc(OCC(O)CN2CCN(c3cccc(Cl)c3)CC2)cc1 (stereo unspecified) | – | -3.1 | – | – | –
CC(=O)O[C@H]1C[C@@H]2CC[C@@H]3[C@H](CC[C@@]4(C)[C@H]3C[C@H]([N+]3(C)CCCCC3)[C@@H]4OC(C)=O)[C@@]2(C)C[C@@H]1[N+]1(C)CCCCC1 | – | 16.6 | – | · | ·
COCCNC(=O)C1CCC(Cn2c(=S)[nH]c3ccccc3c2=O)CC1 (stereo unspecified) | – | – | – | -7.6 | –
O=C(Nc1ccc(N2CCCCC2)cc1)c1ccccc1 | – | -4.77 | – | – | –
CC1(c2nnc(Cc3ccccc3)o2)CC(c2cccnc2)=NO1 (stereo unspecified) | · | · | · | – | ·
CCCC[C@@H]1C[C@H]1[C@@H](NC(=O)c1cccs1)c1ccc(C(F)(F)F)cc1 | · | · | · | – | ·
Cc1cccc(-c2nnc(SCC(=O)Nc3nc4c(s3)CCCC4)n2C)c1 | · | · | · | – | ·
COc1ccc(OCc2cccc(C(=O)O)c2)cc1 | – | -10.7 | – | – | 94.2
O=C(O)c1cccc(COc2ccc(CO)cc2Cl)c1 | – | -7.1 | – | – | 94.0
Cc1cc(C)c(C)c(OCC(=O)NCC2CCCO2)c1 (stereo unspecified) | – | – | – | – | –
Cc1nc2ccccc2c2nc(N)nn12 | · | · | · | – | ·
CCN1CCN(c2cc(C)c3cc(NC(=O)c4ccc5c(c4)OCO5)ccc3n2)CC1 | – | -5 | – | – | –
Cc1cc(C)n2nc(SCC(=O)N(C(C)C)C(C)C)nc2n1 | – | – | – | -8.9 | –
CCCCCC(=O)NC(=S)Nc1ccc(N2CCCCC2)c(Cl)c1 | · | · | · | – | ·
O=C(NC1CC1)c1ccc(-c2nc3ccccc3s2)s1 | – | -6 | · | – | –
O=C1NCCCC1C(=O)Nc1ccccn1 (stereo unspecified) | – | – | – | – | –
SMILES | AP ELISA ortho | D1 allo mod | Ec RNAP inh | hDAT+cocaine | HEK293 NFkB inh
COc1ccc(C(=O)Nc2ccccc2NC(=O)c2ccco2)cc1OC | – | · | – | 2.77 | –
COC(=O)c1ccc(NC(=O)Nc2ccc(F)cc2)cc1 | – | -3.7 | · | – | –
COc1cc(NC(=O)c2cccs2)c(OC)cc1NC(=O)c1ccco1 | – | – | – | · | –
COC(=O)[C@@H](N)CS | · | · | · | – | ·
O=C(NCCCN1CCN(c2ccc(F)cc2)CC1)c1cccc(N2CCCC2=O)c1 | – | -6.09 | – | – | –
Cc1sc2nc(C(C)C)oc(=O)c2c1C | · | · | · | – | ·
CN(C)c1nc(Oc2ccc(=O)n(-c3ccccc3)n2)nc(N2CCOCC2)n1 | – | 5.59 | – | – | –
COC(=O)c1cc(=O)n(CCc2ccccc2F)c(=Nc2ccc(F)c(Cl)c2)s1 | · | · | · | – | ·
O=C(CCC(=O)Nc1ccc(Oc2ccccc2)cc1)NCCO | – | – | – | – | –
Cc1cccc(N2CCN(C(=O)C3CCN(S(=O)(=O)c4cccc5nsnc45)CC3)CC2C)c1 (stereo unspecified) | – | – | – | – | –
CCC(C(=O)NC1CCCCC1)n1c(SCc2cccc(C)c2)nc2ccncc21 (stereo unspecified) | · | · | · | – | ·
CSc1ncc(CNc2cc([N+](=O)[O-])ccc2C)c(N)n1 | · | · | · | – | ·
CC(=O)Nc1ccc(N2CCCCC2)cc1 | · | · | · | – | ·
CC(=O)Oc1cccc(N2C(=O)C3C(C2=O)C2C=CC3C23CC3)c1 (stereo unspecified) | – | – | – | – | –
CC(C)N=C(NC#N)SCc1ccccc1F | – | – | – | -8.54 | –
Cc1ccc2cc(C#N)c(NCc3ccco3)nc2c1 | – | 6.68 | – | – | –
CN(c1ccc(C(=O)N2CCN(Cc3ccc4c(c3)OCO4)CC2)cc1)S(=O)(=O)c1ccccc1 | · | · | · | 3.49 | ·
O=C(NCC1CCCO1)C1CCCCN1S(=O)(=O)c1ccc(F)cc1 (stereo unspecified) | – | · | – | – | –
N#C/C(=N\O)c1nc(-c2ccccc2)cs1 | · | · | · | -5.23! | ·
CC(=O)c1c(O)c(C)c(-c2ccccc2)n(-c2ccccc2)c1=O | · | · | · | – | ·
Cn1cccc1Cc1nnc(SCC(=O)Nc2cccc(F)c2)n1CCc1ccccc1 | – | – | – | 2.07 | –
Cc1cccc(N2CCN(C(=O)C3CCN(S(=O)(=O)c4cccc5cccnc45)CC3)CC2C)c1 (stereo unspecified) | – | -3.8 | – | – | –
CN(CCO)c1nc(N)c2c(N)nc3c(c2c1C#N)CC(=O)N3C1CCCC1 | · | · | · | – | ·
COc1ccc(-c2cc3nc(C)cc(NCCO)n3n2)cc1 | – | · | – | – | –
Cc1sc2nc(SCC(=O)c3cc(C)n(CC4CCCO4)c3C)n(C(C)C)c(=O)c2c1C (stereo unspecified) | – | -2.27 | – | – | –
SMILES | AP ELISA ortho | D1 allo mod | Ec RNAP inh | hDAT+cocaine | HEK293 NFkB inh
CCCc1cc2c(=O)c(-c3ccc4c(c3)OCCO4)c(C)oc2cc1OS(C)(=O)=O | · | · | · | 2.8 | ·
COc1cc2c(cc1OC)C(C(=O)Nc1ccc3c(c1)OCCO3)C(c1cccnc1)N(C)C2=O (stereo unspecified) | – | – | – | · | –
Cc1cnc(-c2nnc(N(C)C(=O)c3cnccn3)s2)cn1 | – | – | – | · | –
CCN(C(=O)c1ccc(C(C)(C)C)cc1)c1nnc(Cn2nnc3ccccc32)s1 | – | – | – | – | 40.1
COc1cc2c(cc1OC)[C@H](Cc1ccc(O)cc1)NCC2 | · | · | · | – | ·
Cc1ccc(C)c(C(=O)n2cnnc2N)c1 | 33.6 | – | – | – | –
c1c2c(cc3sc(N4CCOCC4)nc13)OCCO2 | – | -4.87 | – | – | –
COc1ccc(C2N3CC4(C)CN2CC(C)(C3)C4)cc1OC (stereo unspecified) | – | · | – | -7.5 | –
COc1ccc(Nc2nc(N)nc(CSc3nnc(N)s3)n2)cc1 | · | · | · | – | ·
CCOC(=O)CN1C(=O)N[C@@H](CCc2ccccc2)[C@@H](C(=O)OC)[C@H]1C | · | · | · | – | ·
CC(C)Cn1nc(NS(=O)(=O)c2ccccc2)c2cc3ccccc3nc21 | – | – | – | – | –
COc1ccc(C(=O)NC(=S)N2CCC(C)CC2)cc1 | · | · | · | -7.9 | ·
CCOC(=O)CNc1c(-c2ccc(O)cc2)nc2ccc(Cl)cn12 | – | -4.4 | – | – | –
Cc1cccnc1NC(=O)Nc1ccc(F)cc1 | – | -2.4 | – | – | –
CC(=O)OC1C([N+]2(C)CCCCC2)C[C@H]2C3CC[C@H]4C[C@H](OC(C)=O)C([N+]5(C)CCCCC5)CC4(C)[C@H]3CCC12C (stereo partly specified) | · | · | · | – | ·
